Results on 1 molecule are retold here after ChEMBL document CHEMBL1138476 (J Med Chem, 2009).

The source made the active and inactive calls. No cut-off for these calls is given here.

Data set [1] has as its system Rattus norvegicus. The experiment in a line: Effect on acute renal function in rat assessed as change in urine urea level per 100 gm body weight at 30 mg/kg, po (RVb= 321+/-62 mg/dl). It counts as functional.
Data set [2] relates to Rattus norvegicus. The experiment in a line: Toxicity in rat assessed as total distance traveled at 3 mg/kg, po after 1 hr by spontaneous locomotor test. Format: organism-based. Also noted: dose 3 mg/kg, route oral. As to conditions: in vivo. In outline:
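Rat spontaneous locomotor activity test with oral dosing in 0.25% Methocel 1 h before testing, at doses up to 100 mg/kg. Values are mean ± SEM, with N rats per group, compared with the vehicle (zero-dose) group.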

Data set [3] is described as follows: Cmax in chimpanzee at 1 mg/kg, po. Particulars: in vivo. It counts as ADME, organism-based, Pan troglodytes. Also noted: dose 1 mg/kg, route oral. In outline:
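Chimpanzee PK. Oral: 1 mg/kg in two alert animals, given as a 1 mg/mL suspension in 50–50 (v/v) 0.5% methylcellulose/Tang orange juice with 1% Tween-80. IV: 0.5 mg/kg in one animal in 10% DMAC, 70% propylene glycol and deionized water, infused over 10 min (0.2 mL/kg). EDTA blood was taken predose and at 2–96 h; iv sampling added 6, 15 and 30 min.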

Data set [4] has as its system Rattus norvegicus. The experiment in a line: Anxiolytic activity in rat assessed as increase in time spent on open arm at 18 mg/kg, po by elevated plus-maze test. Further details: dose 18 mg/kg. It counts as functional, organism-based. In outline: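 Rat elevated plus maze: percent of test time spent in the open arms. Oral dosing in 0.25% Methocel 60 min before testing; n = 12 per dose, mean ± SEM. Analysed by ANOVA followed by Fisher's LSD comparisons against vehicle.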

Data set [5] deals with Canis familiaris. Description: Effect on respiratory function in spontaneously breathing mongrel dog assessed as change in airway resistance at 5 mg/kg after intravenous infusion for 30 mins (RVb= 20.2+/-12.3 %). It counts as functional, Canis lupus familiaris.
In data set [6] the test system is Canis familiaris. Description: Effect on respiratory function in spontaneously breathing mongrel dog assessed as change in pulmonary compliance at 5 mg/kg after intravenous infusion for 6 mins (RVb= 6.0+/-4.2 %). It counts as functional, Canis lupus familiaris.
A short description of data set [7]: Oral bioavailability in chimpanzee at 1 mg/kg. Particulars: in vivo. Format: ADME, organism-based, Pan troglodytes. In outline: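 Two alert chimpanzees were given 1 mg/kg po as a 1 mg/mL suspension in 50:50 (v/v) 0.5% methylcellulose and Tang orange juice containing 1% Tween-80. EDTA blood was taken predose and at 2–96 h. Bioavailability was calculated against a 0.5 mg/kg iv dose given to one animal.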

The target in data set [8] is T1, Adenosine receptor A1 (Homo sapiens) (UniProt P30542).
T1 sequence (whole entry): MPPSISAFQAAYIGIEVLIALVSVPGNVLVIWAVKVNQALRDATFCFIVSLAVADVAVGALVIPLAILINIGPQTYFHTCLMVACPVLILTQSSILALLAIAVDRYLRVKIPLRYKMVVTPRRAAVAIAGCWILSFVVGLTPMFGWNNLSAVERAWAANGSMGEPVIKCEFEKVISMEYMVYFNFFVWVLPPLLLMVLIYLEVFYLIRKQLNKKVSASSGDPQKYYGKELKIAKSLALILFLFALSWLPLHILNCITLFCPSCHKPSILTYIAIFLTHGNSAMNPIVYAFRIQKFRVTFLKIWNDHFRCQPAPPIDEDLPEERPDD
Description: Inhibition of ligand binding in adenosine A1 receptor. Further details: scale not given: the % may be the effect or the level left. In outline: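 Screened at 10^-7 and 10^-5 M for binding inhibition. Then run twice in a dose–response format on the cloned rat adenosine A1 receptor expressed in CHO cells to obtain Ki.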

A word on the Cmax: it is the peak of the concentration-time curve. In general, bioavailability refers to the share of a dose that reaches the circulation, judged against a reference dose that is usually intravenous. Take `CC[C@@H](C)Nc1nc(C)nc2c(-c3ccc(OC)nc3C)c(C)nn12` [PEXACERFONT]: the Activity with Rattus norvegicus [1] was 166 mg/dL; in the data set on Rattus norvegicus [2], 5639 cm; in the data set with Canis familiaris [5] it was -57.5%; in the data set with Canis familiaris [6], -2.5%; in data set [8], 90%. In data set [3], this molecule came in with a maximum concentration (Cmax) of 840 nM. Besides, in the data set with Rattus norvegicus [4], the result was Active. In data set [7], this molecule returned a bioavailability of 49%.
